STAT1 act: increases IFN-gamma driven STAT1 reporter signal; NIH 3T3 STAT1-luciferase reporter, luminescence; 100% = IFN-gamma alone, no compound; activation (% of control), % at 5.5 µM; actives 2.6% (n = 200,000); AID 932;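 active means activation above the screen-wide mean activation plus 3 SD, cut at about 130% in these data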;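 further: raw ratio to IFN-gamma control signal so 100% means no change and 0% no light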
STAT1 inh: STAT1 signaling inhibition; inhibition, % at 5.5 µM; actives 0.35% (n = 200,000); NIH 3T3 STAT1-luciferase reporter, IFN-gamma, luminescence;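 active means inhibition above a set limit, the mean inhibition across all tested compounds plus 3 SD, cut at about 34% in these data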;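 further: 0% = IFN-gamma with DMSO and 100% = IFN-gamma with 300 µM nifuroxazide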
FLuc stim CS: firefly luciferase counter-screen for stimulation assays; AID 1027; ATPlite luciferase biochemical, luminescence, 10 min; 0 = ATP-free wells, 1 = DMSO control; 200,000 tested, under 10 active; activation factor at 10 µM; P08659;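 active means luciferase activation factor, scaled between plate controls, of at least 2 with compound at 10 µM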
Target sequence (P08659 whole entry, looked up): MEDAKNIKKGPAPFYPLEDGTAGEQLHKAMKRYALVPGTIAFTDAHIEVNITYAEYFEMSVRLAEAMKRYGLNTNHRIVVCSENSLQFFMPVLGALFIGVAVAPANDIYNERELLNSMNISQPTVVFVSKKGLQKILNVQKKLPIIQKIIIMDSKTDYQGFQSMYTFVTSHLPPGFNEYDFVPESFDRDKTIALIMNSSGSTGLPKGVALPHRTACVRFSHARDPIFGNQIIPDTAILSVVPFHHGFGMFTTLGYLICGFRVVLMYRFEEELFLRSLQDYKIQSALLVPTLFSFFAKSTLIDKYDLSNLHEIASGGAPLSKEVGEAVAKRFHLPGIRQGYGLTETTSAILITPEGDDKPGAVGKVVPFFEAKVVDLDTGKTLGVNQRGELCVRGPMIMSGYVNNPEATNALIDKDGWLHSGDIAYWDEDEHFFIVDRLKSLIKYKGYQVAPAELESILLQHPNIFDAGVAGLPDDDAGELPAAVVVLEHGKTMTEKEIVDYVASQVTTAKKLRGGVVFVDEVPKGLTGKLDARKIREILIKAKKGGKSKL
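Material: Luciferase/luciferin reagent mix; Doses: test compounds dosed from 2 mM stocks in 100% DMSO; Schedule: 10 min incubation after luciferase reagent addition, room temperature; Measured by: luminescence from luciferase reaction; Read-out: luminescence gain marking luciferase activators.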
STAT3 inh: inhibitors of IL-6 induced STAT3 signaling; U3A cells, IL-6 STAT3-luciferase reporter, luminescence; host cell line lacks STAT1; inhibition, % at 5.5 µM; actives 0.89% (n = 190,000);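 active means inhibition above the mean inhibition across all screened compounds plus 3 SD, cut at about 44% in these data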;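 further: 0% = DMSO only wells and 100% = 100 µM nifuroxazide control wells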
STAT3 act: STAT3 signaling activation; activation (% of control), % at 5.6 µM; AID 871; actives 0.91% (n = 190,000); U3A cells, IL-6 STAT3-luciferase reporter, luminescence; 100% = signal with IL-6 EC80 alone;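 active means activation above the screen-wide mean of compound activation plus 3 SD, cut at about 130% in these data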;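 further: 0% = background luminescence of wells with medium and substrate only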
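Material: STAT3-luciferase reporter U3A cells; Probe or stimulus: IL-6 (33 ng/mL); Incubation: compound pre-incubation 1 h before IL-6, then 6 h stimulation at 37 °C; Technique: luminescence from STAT3-driven luciferase reporter; Evaluation: % activation versus median of IL-6-stimulated wells; Controls: IL-6-only high control.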
FLuc inh counter: Photinus pyralis luciferase inhibition counter-screen; P08659; ATPLite firefly luciferase biochemical luminescence, 10 min; inhibition, % at 10 µM; actives 1.5% (n = 200,000);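 active means inhibition above about 50% when tested at 10 µM, limit read from the data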
STAT1 activ conf: confirmation of STAT1 signaling activators. NIH 3T3 STAT1-luciferase reporter, IFN-gamma potentiation, luminescence; 100% = IFN-gamma EC80 alone, no compound. shares compounds with STAT1 act. activation (% of control), % at 5.7 µM. actives 97% (n = 1,200);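 active means activation above a set limit carried over from the earlier primary STAT1 screen, cut at about 140% in these data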;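 further: simple ratio to median IFN-gamma plus DMSO wells so 0% means no light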
NFkB act STAT1ct: activates NF-kappaB, counter-screen to STAT1 activators | actives 43% (n = 1,200) | AID 1306 | HEK293T NF-kB luciferase reporter, TNF-alpha stimulated, luminescence; 100% = TNF-alpha with vehicle only | activation (% of control), % at 5.7 µM | shares compounds with STAT1 act;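 active means activation above the mean of solvent-only control wells plus 3 SD, set per campaign, cut at about 130% in these data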;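 further: TNF-alpha given at a submaximal dose yielding about 80% of full reporter signal; values are well signal over median control so 100% means no change and 0% no light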
STAT3 act 2: counter-screen for STAT1 activators: human STAT3 activation. shares compounds with STAT1 act. U3A cells STAT3-luciferase reporter, IL-6, luminescence; cells lack STAT1; 100 = IL-6 alone, no compound effect. activation (% of control), % at 5.7 µM. actives 46% (n = 1,200);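 active means activation above the solvent-only control well mean plus 3 SD, set per plate batch, cut at about 110% in these data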;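 further: 0% = no luminescence and 100% = median IL-6 plus DMSO wells; higher means more STAT3 reporter activation so hits are non-selective activators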
* = called active by the depositor. Rows were chosen to be rich in hits. Some 4.9% of all compounds tested hit in one or more screens of this group.

For Cn1c(N)c(C(=O)Nc2ccc3ccccc3c2)sc1=S the results were STAT1 act 172*, STAT1 inh -79, FLuc stim CS 1, STAT3 inh 5, STAT3 act 100, FLuc inh counter -4, STAT1 activ conf 204*, NFkB act STAT1ct 132 and STAT3 act 2 107.
S=C(c1ccc(-c2ccc(Br)cc2)o1)N1CCCCC1 was read as STAT1 act 170*, STAT1 inh -76, FLuc stim CS 0.4, STAT3 inh 6, STAT3 act 96, FLuc inh counter 59*, STAT1 activ conf 210*, NFkB act STAT1ct 145* and STAT3 act 2 114*.
Screening CCC1(c2ccc(F)cc2)NC(=O)N(CC(=O)Nc2ccc(-c3nc4ccc(C)cc4s3)cc2)C1=O (stereo not given) returned STAT1 act 169*, STAT1 inh -79, FLuc stim CS 0.7, STAT3 inh 4, STAT3 act 97, FLuc inh counter 27, STAT1 activ conf 201*, NFkB act STAT1ct 133 and STAT3 act 2 112*.
Screening Cc1ccc(/C=C2/NC(=O)N(c3ccccc3)C2=O)o1 returned STAT1 act 116, STAT1 inh -18, FLuc stim CS 0.9, STAT3 inh 15, STAT3 act 97 and FLuc inh counter 7.
`CCOC(=O)C1CCN(c2nc3ccccc3nc2C(C#N)C(=O)OC(C)C)CC1` (stereo not given) gave STAT1 act 102, STAT1 inh -3, FLuc stim CS 1, STAT3 inh 17, STAT3 act 91 and FLuc inh counter -3.
Screening CC(=O)c1cccc(Nc2ccc(-c3ccccc3F)nn2)c1 returned STAT1 act 152*, STAT1 inh -58, FLuc stim CS 0.7, STAT3 inh 1, STAT3 act 101, FLuc inh counter 29, STAT1 activ conf 179*, NFkB act STAT1ct 130 and STAT3 act 2 103.
Screening CCC(=O)Nc1cccc(NC(=S)NC(=O)c2cc3ccccc3o2)c1 returned STAT1 act 157*, STAT1 inh -63, FLuc stim CS 0.7, STAT3 inh 20, STAT3 act 85, FLuc inh counter 28, STAT1 activ conf 235*, NFkB act STAT1ct 122 and STAT3 act 2 111*.
O=c1/c(=C\c2ccc3c(c2)OCO3)sc2n1CCCN=2 was read as STAT1 act 154*, STAT1 inh -59, FLuc stim CS 0.5, STAT3 inh 6, STAT3 act 97, FLuc inh counter 46, STAT1 activ conf 200*, NFkB act STAT1ct 139* and STAT3 act 2 107.
Screening CC(=O)Nc1nc(-c2cccs2)cs1 returned STAT1 act 104, STAT1 inh -4, FLuc stim CS 0.9, STAT3 inh 3, STAT3 act 100 and FLuc inh counter 8.
Cc1ccc(Nc2ncc3c(n2)CC(C)(C)CC3=O)cc1 was read as STAT1 act 179*, STAT1 inh -90, FLuc stim CS 0.5, STAT3 inh 13, STAT3 act 94, FLuc inh counter 46, STAT1 activ conf 194*, NFkB act STAT1ct 139* and STAT3 act 2 119*.
CCN(Cc1ccccc1)c1ccc(/C=C(\C#N)c2ccccn2)cc1 was read as STAT1 act 167*, STAT1 inh -74, FLuc stim CS 0.8, STAT3 inh -21, STAT3 act 113, FLuc inh counter 21, STAT1 activ conf 197*, NFkB act STAT1ct 143* and STAT3 act 2 113*.
For OCC1(Cc2ccccc2)CCN(C2CCN(c3ccc(F)c(F)c3)CC2)CC1 the results were STAT1 act 89, STAT1 inh 11, FLuc stim CS 1.1, STAT3 inh 5, STAT3 act 99 and FLuc inh counter -6.
For COC(=O)c1ccc(OC(=O)CS(=O)c2ccccc2[N+](=O)[O-])cc1 (stereo not given) the results were STAT1 act 71, STAT1 inh 31, FLuc stim CS 1, STAT3 inh -11, STAT3 act 122 and FLuc inh counter -3.
For CC(=O)N1CCC(=NNC(=O)c2cccs2)CC1 the results were STAT1 act 160*, STAT1 inh -68, FLuc stim CS 1.1, STAT3 inh -11, STAT3 act 109, FLuc inh counter -8, STAT1 activ conf 119, NFkB act STAT1ct 109 and STAT3 act 2 104.
`N=c1c(-c2nc3ccccc3[nH]2)cc(C(=O)c2cccs2)nn1-c1ccc(Cl)cc1` gave STAT1 act 94, STAT1 inh 6, STAT3 inh 14 and STAT3 act 90.
`CCOc1cc(CN2CCC(CO)(Cc3cccc(C(F)(F)F)c3)CC2)ccc1OC` gave STAT1 act 101, STAT1 inh -2, FLuc stim CS 1.1, STAT3 inh 7, STAT3 act 104 and FLuc inh counter -9.
For O=C(CN1CCOCC1)N/N=C/c1cc2ccccc2nc1Cl the results were STAT1 act 101, STAT1 inh -1, FLuc stim CS 1, STAT3 inh 12, STAT3 act 96 and FLuc inh counter -3.
For CC(C)COc1ccc(-c2cc(C(=O)NN)[nH]n2)cc1 the results were STAT1 act 153*, STAT1 inh -59, FLuc stim CS 0.9, STAT3 inh 36, STAT3 act 71, FLuc inh counter 7, STAT1 activ conf 128, NFkB act STAT1ct 112 and STAT3 act 2 107.
For CCOc1ccc(NC(=O)c2cccs2)c([N+](=O)[O-])c1 the results were STAT1 act 152*, STAT1 inh -58, FLuc stim CS 1, STAT3 inh 3, STAT3 act 107, FLuc inh counter 2, STAT1 activ conf 189*, NFkB act STAT1ct 133 and STAT3 act 2 105.
CCc1nnc(NC(=O)C2CCCN2C(=O)Nc2ccccc2)s1 (stereo not given) was read as STAT1 act 105, STAT1 inh -6, FLuc stim CS 1, STAT3 inh 22, STAT3 act 87 and FLuc inh counter -3.
